# Measured values from ChEMBL document CHEMBL4689842, “EUbOPEN Chemogenomics Library wave 1” (2021).
# Values joined by “and” are separate entries in the source; they are usually repeats but may differ in a detail not shown here. Equal values may be shown once.
# Test system: HEK-293T
# Assay: Multiplex assay against HEK293T;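 on Population Tubulin-Different-Phenotype (%): share of the cells with healthy nuclei that show this phenotype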
# Type: toxicity, cell-based
# Settings: human
# In short: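 On a CQ1 microscope at 37°C and 5% CO2, live cells were imaged after compound addition. They had been stained at seeding with Hoechst33342, BioTracker Green Microtubule Cytoskeleton Dye, MitoTracker Red and Annexin V Alexa Fluor 680. CellPathfinder machine-learning gating assigned cells to Hoechst high-intensity objects or normal cells, normal cells to healthy, pyknosed or fragmented nuclei, and pyknosed cells to mitotic or apoptotic. Tubulin, mitochondrial-mass and membrane-permeability phenotypes are per cents of healthy-nucleus cells.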
# [1] = 12 h, 1 µM, compound concentration 1 uM, replicate 1
# [2] = 12 h, 1 µM, compound concentration 1 uM, replicate 2
# [3] = 12 h, 10 µM, compound concentration 10 uM, replicate 1
# [4] = 12 h, 10 µM, compound concentration 10 uM, replicate 2
# [5] = 24 h, 1 µM, compound concentration 1 uM, replicate 1
# [6] = 24 h, 1 µM, compound concentration 1 uM, replicate 2
# [7] = 24 h, 10 µM, compound concentration 10 uM, replicate 1
# [8] = 24 h, 10 µM, compound concentration 10 uM, replicate 2
# [9] = 48 h, 1 µM, compound concentration 1 uM, replicate 1
# [10] = 48 h, 1 µM, compound concentration 1 uM, replicate 2
# [11] = 48 h, 10 µM, compound concentration 10 uM, replicate 1
# [12] = 48 h, 10 µM, compound concentration 10 uM, replicate 2
compound,measurement,setting,value
CN1CCN(CCOc2cc(OC3CCOCC3)c3c(Nc4c(Cl)ccc5c4OCO5)ncnc3c2)CC1 [SARACATINIB],Population Apoptotic (%),[1],51%
same,Population Fragmented Nuclei (%),[1],11%
same,Population Healthy Nuclei (%),[1],29%
same,Population Hoechst High Intensity Objects (%),[1],15%
same,Population Membrane Permeable-Phenotype (%),[1],2%
same,Population Mitochondria Different-Phenotype (%),[1],89%
same,Population Mitotic Cells (%),[1],48%
same,Population Normal (%),[1],84%
same,Population Pyknosed Nuclei (%),[1],58%
same,Population Tubulin-Different-Phenotype (%),[1],82%
same,Total Cell Count,[1],345
same,Population Apoptotic (%),[2],22%
same,Population Fragmented Nuclei (%),[2],4%
same,Population Healthy Nuclei (%),[2],31%
same,Population Hoechst High Intensity Objects (%),[2],8%
same,Population Membrane Permeable-Phenotype (%),[2],3%
same,Population Mitochondria Different-Phenotype (%),[2],71%
same,Population Mitotic Cells (%),[2],77%
same,Population Normal (%),[2],91%
same,Population Pyknosed Nuclei (%),[2],63%
same,Population Tubulin-Different-Phenotype (%),[2],58%
same,Population Apoptotic (%),[3],72%
same,Population Fragmented Nuclei (%),[3],15%
same,Population Healthy Nuclei (%),[3],21%
same,Population Hoechst High Intensity Objects (%),[3],17%
same,Population Membrane Permeable-Phenotype (%),[3],15%
same,Population Mitochondria Different-Phenotype (%),[3],94%
same,Population Mitotic Cells (%),[3],27%
same,Population Normal (%),[3],82%
same,Population Pyknosed Nuclei (%),[3],63%
same,Population Tubulin-Different-Phenotype (%),[3],89%
same,Total Cell Count,[3],223
same,Population Apoptotic (%),[4],82%
same,Population Fragmented Nuclei (%),[4],6%
same,Population Healthy Nuclei (%),[4],22%
same,Population Hoechst High Intensity Objects (%),[4],7%
same,Population Membrane Permeable-Phenotype (%),[4],2%
same,Population Mitochondria Different-Phenotype (%),[4],100%
same,Population Mitotic Cells (%),[4],17%
same,Population Normal (%),[4],92%
same,Population Pyknosed Nuclei (%),[4],71%
same,Population Tubulin-Different-Phenotype (%),[4],100%
same,Total Cell Count,[4],190
same,Population Apoptotic (%),[5],54%
same,Population Fragmented Nuclei (%),[5],11%
same,Population Healthy Nuclei (%),[5],36%
same,Population Hoechst High Intensity Objects (%),[5],13%
same,Population Membrane Permeable-Phenotype (%),[5],3%
same,Population Mitochondria Different-Phenotype (%),[5],87%
same,Population Mitotic Cells (%),[5],45%
same,Population Normal (%),[5],86%
same,Population Pyknosed Nuclei (%),[5],52%
same,Population Tubulin-Different-Phenotype (%),[5],65%
same,Total Cell Count,[5],382
same,Population Apoptotic (%),[6],28%
same,Population Fragmented Nuclei (%),[6],4%
same,Population Healthy Nuclei (%),[6],39%
same,Population Hoechst High Intensity Objects (%),[6],5%
same,Population Membrane Permeable-Phenotype (%),[6],1%
same,Population Mitochondria Different-Phenotype (%),[6],58%
same,Population Mitotic Cells (%),[6],71%
same,Population Normal (%),[6],94%
same,Population Pyknosed Nuclei (%),[6],55%
same,Population Tubulin-Different-Phenotype (%),[6],66%
same,Total Cell Count,[6],217
same,Population Apoptotic (%),[7],80%
same,Population Fragmented Nuclei (%),[7],12%
same,Population Healthy Nuclei (%),[7],15%
same,Population Hoechst High Intensity Objects (%),[7],23%
same,Population Membrane Permeable-Phenotype (%),[7],0%
same,Population Mitochondria Different-Phenotype (%),[7],100%
same,Population Mitotic Cells (%),[7],19%
same,Population Normal (%),[7],76%
same,Population Pyknosed Nuclei (%),[7],71%
same,Population Tubulin-Different-Phenotype (%),[7],90%
same,Total Cell Count,[7],248
same,Population Apoptotic (%),[8],88%
same,Population Fragmented Nuclei (%),[8],5%
same,Population Healthy Nuclei (%),[8],25%
same,Population Hoechst High Intensity Objects (%),[8],5%
same,Population Membrane Permeable-Phenotype (%),[8],6%
same,Population Mitochondria Different-Phenotype (%),[8],95%
same,Population Mitotic Cells (%),[8],11%
same,Population Normal (%),[8],94%
same,Population Pyknosed Nuclei (%),[8],69%
same,Population Tubulin-Different-Phenotype (%),[8],85%
same,Total Cell Count,[8],208
same,Population Apoptotic (%),[9],51%
same,Population Fragmented Nuclei (%),[9],16%
same,Population Healthy Nuclei (%),[9],47%
same,Population Hoechst High Intensity Objects (%),[9],18%
same,Population Membrane Permeable-Phenotype (%),[9],2%
same,Population Mitochondria Different-Phenotype (%),[9],50%
same,Population Mitotic Cells (%),[9],48%
same,Population Normal (%),[9],81%
same,Population Pyknosed Nuclei (%),[9],36%
same,Population Tubulin-Different-Phenotype (%),[9],49%
same,Total Cell Count,[9],448
same,Population Apoptotic (%),[10],26%
same,Population Fragmented Nuclei (%),[10],4%
same,Population Healthy Nuclei (%),[10],70%
same,Population Hoechst High Intensity Objects (%),[10],5%
same,Population Membrane Permeable-Phenotype (%),[10],1%
same,Population Mitochondria Different-Phenotype (%),[10],32%
same,Population Mitotic Cells (%),[10],73%
same,Population Normal (%),[10],94%
same,Population Pyknosed Nuclei (%),[10],25%
same,Population Tubulin-Different-Phenotype (%),[10],55%
same,Total Cell Count,[10],315
same,Population Apoptotic (%),[11],73%
same,Population Fragmented Nuclei (%),[11],23%
same,Population Healthy Nuclei (%),[11],30%
same,Population Hoechst High Intensity Objects (%),[11],26%
same,Population Membrane Permeable-Phenotype (%),[11],3%
same,Population Mitochondria Different-Phenotype (%),[11],96%
same,Population Mitotic Cells (%),[11],26%
same,Population Normal (%),[11],73%
same,Population Pyknosed Nuclei (%),[11],45%
same,Population Tubulin-Different-Phenotype (%),[11],78%
same,Total Cell Count,[11],230
same,Population Apoptotic (%),[12],84%
same,Population Fragmented Nuclei (%),[12],6%
same,Population Healthy Nuclei (%),[12],41%
same,Population Hoechst High Intensity Objects (%),[12],11%
same,Population Membrane Permeable-Phenotype (%),[12],0%
same,Population Mitochondria Different-Phenotype (%),[12],98%
same,Population Mitotic Cells (%),[12],15%
same,Population Normal (%),[12],88%
same,Population Pyknosed Nuclei (%),[12],52%
same,Population Tubulin-Different-Phenotype (%),[12],71%
same,Total Cell Count,[12],204
CNCc1ccc(-c2cc(-c3nc(-c4ccc(S(=O)(=O)C(C)C)cc4)cnc3N)on2)cc1 [BERZOSERTIB],Population Apoptotic (%),[1],44% and 25%
same,Population Fragmented Nuclei (%),[1],94% and 79%
same,Population Hoechst High Intensity Objects (%),[1],36% and 50%
same,Population Membrane Permeable-Phenotype (%),[1],31% and 34%
same,Population Mitochondria Different-Phenotype (%),[1],9%
same,Population Mitotic Cells (%),[1],55% and 75%
same,Population Normal (%),[1],63% and 49%
same,Population Tubulin-Different-Phenotype (%),[1],13%
same,Total Cell Count,[1],865 and 596
same,Population Apoptotic (%),[2],14% and 11%
same,Population Fragmented Nuclei (%),[2],66%
same,Population Hoechst High Intensity Objects (%),[2],28% and 80%
same,Population Mitochondria Different-Phenotype (%),[2],0% and 16%
same,Population Mitotic Cells (%),[2],85% and 88%
same,Population Tubulin-Different-Phenotype (%),[2],50% and 60%
same,Total Cell Count,[2],1257 and 695
same,Population Apoptotic (%),[3],37% and 15%
same,Population Fragmented Nuclei (%),[3],82% and 86%
same,Population Healthy Nuclei (%),[3],12% and 7%
same,Population Hoechst High Intensity Objects (%),[3],48% and 47%
same,Population Membrane Permeable-Phenotype (%),[3],46% and 29%
same,Population Mitochondria Different-Phenotype (%),[3],6% and 7%
same,Population Mitotic Cells (%),[3],62% and 85%
same,Population Normal (%),[3],51% and 52%
same,Population Pyknosed Nuclei (%),[3],5%
same,Population Tubulin-Different-Phenotype (%),[3],18% and 11%
same,Total Cell Count,[3],918 and 667
same,Population Fragmented Nuclei (%),[4],95% and 56%
same,Population Hoechst High Intensity Objects (%),[4],34% and 86%
same,Population Mitochondria Different-Phenotype (%),[4],5% and 9%
same,Population Mitotic Cells (%),[4],68% and 92%
same,Population Tubulin-Different-Phenotype (%),[4],82% and 59%
same,Total Cell Count,[4],1271 and 770
same,Population Apoptotic (%),[5],43% and 15%
same,Population Fragmented Nuclei (%),[5],91% and 64%
same,Population Hoechst High Intensity Objects (%),[5],39% and 65%
same,Population Membrane Permeable-Phenotype (%),[5],50% and 21%
same,Population Mitochondria Different-Phenotype (%),[5],7% and 13%
same,Population Mitotic Cells (%),[5],56% and 84%
same,Population Normal (%),[5],60% and 34%
same,Population Pyknosed Nuclei (%),[5],3% and 9%
same,Population Tubulin-Different-Phenotype (%),[5],30% and 11%
same,Total Cell Count,[5],826 and 568
same,Population Hoechst High Intensity Objects (%),[6],33% and 85%
same,Population Membrane Permeable-Phenotype (%),[6],33% and 60%
same,Population Mitochondria Different-Phenotype (%),[6],4% and 6%
same,Population Mitotic Cells (%),[6],87% and 97%
same,Population Pyknosed Nuclei (%),[6],30%
same,Population Tubulin-Different-Phenotype (%),[6],71% and 81%
same,Total Cell Count,[6],1330 and 870
same,Population Fragmented Nuclei (%),[7],65% and 58%
same,Population Healthy Nuclei (%),[7],16% and 26%
same,Population Hoechst High Intensity Objects (%),[7],46% and 73%
same,Population Membrane Permeable-Phenotype (%),[7],36% and 31%
same,Population Mitotic Cells (%),[7],40% and 88%
same,Population Normal (%),[7],53% and 26%
same,Population Pyknosed Nuclei (%),[7],17% and 14%
same,Population Tubulin-Different-Phenotype (%),[7],36% and 27%
same,Total Cell Count,[7],767 and 657
same,Population Apoptotic (%),[8],23% and 0%
same,Population Hoechst High Intensity Objects (%),[8],36% and 86%
same,Population Membrane Permeable-Phenotype (%),[8],21% and 56%
same,Population Mitochondria Different-Phenotype (%),[8],14%
same,Population Mitotic Cells (%),[8],76% and 100%
same,Population Tubulin-Different-Phenotype (%),[8],78% and 76%
same,Total Cell Count,[8],1281 and 924
Cc1sc2c(c1C)C(c1ccc(Cl)cc1)=N[C@@H](CC(=O)OC(C)(C)C)c1nnc(C)n1-2,Population Apoptotic (%),[3],16% and 17%
same,Population Fragmented Nuclei (%),[3],19% and 13%
same,Population Healthy Nuclei (%),[3],65% and 71%
same,Population Hoechst High Intensity Objects (%),[3],14% and 8%
same,Population Membrane Permeable-Phenotype (%),[3],3%
same,Population Mitochondria Different-Phenotype (%),[3],6% and 5%
same,Population Mitotic Cells (%),[3],83% and 82%
same,Population Normal (%),[3],85% and 91%
same,Population Pyknosed Nuclei (%),[3],15%
same,Population Tubulin-Different-Phenotype (%),[3],2%
same,Total Cell Count,[3],561 and 772
same,Population Apoptotic (%),[4],6% and 3%
same,Population Fragmented Nuclei (%),[4],14% and 12%
same,Population Healthy Nuclei (%),[4],79%
same,Population Hoechst High Intensity Objects (%),[4],3% and 4%
same,Population Membrane Permeable-Phenotype (%),[4],0%
same,Population Mitochondria Different-Phenotype (%),[4],10% and 11%
same,Population Mitotic Cells (%),[4],93% and 96%
same,Population Normal (%),[4],96% and 95%
same,Population Pyknosed Nuclei (%),[4],5% and 7%
same,Population Tubulin-Different-Phenotype (%),[4],0%
same,Total Cell Count,[4],1959 and 1675
same,Population Apoptotic (%),[7],16% and 12%
same,Population Fragmented Nuclei (%),[7],17% and 9%
same,Population Healthy Nuclei (%),[7],70% and 80%
same,Population Hoechst High Intensity Objects (%),[7],11% and 10%
same,Population Membrane Permeable-Phenotype (%),[7],1%
same,Population Mitochondria Different-Phenotype (%),[7],7% and 3%
same,Population Mitotic Cells (%),[7],84% and 87%
same,Population Normal (%),[7],88% and 89%
same,Population Pyknosed Nuclei (%),[7],11% and 10%
same,Population Tubulin-Different-Phenotype (%),[7],2% and 1%
same,Total Cell Count,[7],472 and 770
same,Population Apoptotic (%),[8],5%
same,Population Fragmented Nuclei (%),[8],19% and 20%
same,Population Healthy Nuclei (%),[8],76% and 75%
same,Population Hoechst High Intensity Objects (%),[8],5%
same,Population Membrane Permeable-Phenotype (%),[8],0%
same,Population Mitochondria Different-Phenotype (%),[8],5%
same,Population Mitotic Cells (%),[8],94%
same,Population Normal (%),[8],94%
same,Population Pyknosed Nuclei (%),[8],4% and 3%
same,Population Tubulin-Different-Phenotype (%),[8],0%
same,Total Cell Count,[8],1813 and 2044
